For 35 molecules, inhibition, EC50 and EC90 results are on record in ChEMBL document CHEMBL3046938, “Synthesis and fungicidal activity of novel 2-oxocycloalkylsulfonylureas” (J Agric Food Chem, 2005).

Structures are written as SMILES. ≈ marks a conversion by molar mass, not a printed value.

In assay [1] the test system is Fusarium graminearum. The assay can be described thus: Fungicidal activity against Fusarium graminearum assessed as mycelial growth inhibition in potato dextrose agar at 50 ug/mL at 24 +/- 0.5 degC. The class given is functional. The method in brief:
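Single-concentration screen against G. zeae by mycelium growth rate test. Compound in acetone was mixed into PDA at 50 μg/mL, fungus cakes were placed on the plates and grown at 24 ± 0.5 °C, with an acetone blank and three replicates. Percent inhibition was recorded.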

Assay [2] concerns Colletotrichum orbiculare. Briefly: Fungicidal activity against Colletotrichum orbiculare assessed as mycelial growth inhibition in potato dextrose agar at 24 +/- 0.5 degC. The class given is functional, organism-based. In a few lines: (§1)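 Mycelium growth rate test. Compounds in acetone were mixed into PDA at 100, 50, 25, 12.5 and 6.25 μg/mL, fungus cakes were placed on the plates and grown at 24 ± 0.5 °C, with an acetone blank and three replicates. Inhibition rates were measured, and EC50 and EC90 were estimated by logit analysis.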

Assay [3] has as its system Fusarium oxysporum f. sp. vasinfectum. The assay can be described thus: Fungicidal activity against Fusarium oxysporum f. sp. vasinfectum assessed as mycelial growth inhibition in potato dextrose agar at 24 +/- 0.5 degC. It is filed as functional, organism-based. In a few lines:
as §1

In a further assay the test system is Rhizoctonia solani. Briefly: Fungicidal activity against Rhizoctonia solani assessed as mycelial growth inhibition in potato dextrose agar at 24 +/- 0.5 degC. It is filed as functional, organism-based. The method in brief: as §1
Another assay relates to Pythium aphanidermatum. The assay can be described thus: Fungicidal activity against Pythium aphanidermatum assessed as mycelial growth inhibition in potato dextrose agar at 24 +/- 0.5 degC. The class given is functional, organism-based. The method in brief:
as §1

For another assay, the system named is Verticillium dahliae. The assay can be described thus: Fungicidal activity against Verticillium dahliae assessed as mycelial growth inhibition in potato dextrose agar at 24 +/- 0.5 degC. It is filed as functional, organism-based. In a few lines:
as §1

For another assay, the system named is Botrytis cinerea. The assay can be described thus: Fungicidal activity against Botryotinia fuckeliana assessed as mycelial growth inhibition in potato dextrose agar at 24 +/- 0.5 degC. The class given is functional, organism-based. In a few lines: as §1
Assay [4] deals with Fusarium graminearum. The assay can be described thus: Fungicidal activity against Fusarium graminearum assessed as mycelial growth inhibition in potato dextrose agar at 24 +/- 0.5 degC. It is filed as functional, organism-based. The method in brief: as §1

`O=C(NC1CCCCCCCCCCC(=O)OCCC1)NS(=O)(=O)C1CCCCCCCCCCC1=O` (stereo not drawn): in the assay on Fusarium graminearum [1], the inhibition at 50 µg/mL is 26.1%.
Still for that read-out and setting: the figure for `Cc1ccnc(NC(=O)NS(=O)(=O)C2CCCCCCCCCCC2=O)n1` (stereo not drawn) is 18.1%.
Same read-out and setting: with `COc1cc(Cl)nc(NC(=O)NS(=O)(=O)C2CCCCCCCCCCC2=O)n1` (stereo not drawn) the figure was 34.5%; with `COc1cc(OC)nc(NC(=O)NS(=O)(=O)C2CCCCCCCCCCC2=O)n1` (stereo not drawn), 26.5%; with `Cc1cc(C)nc(NC(=O)NS(=O)(=O)C2CCCCCCCCCCC2=O)n1` (stereo not drawn), 18.1%.
Same read-out and setting: the figure for `CCc1cc(CC)nc(NC(=O)NS(=O)(=O)C2CCCCCCCCCCC2=O)n1` (stereo not drawn) is 55.6%; for `CCCc1cc(CCC)nc(NC(=O)NS(=O)(=O)C2CCCCCCCCCCC2=O)n1` (stereo not drawn) it is 34.5%; for `CC(C)c1cc(C(C)C)nc(NC(=O)NS(=O)(=O)C2CCCCCCCCCCC2=O)n1` (stereo not drawn) it is 55.6%.
For `Cc1ccc(NC(=O)NS(=O)(=O)C2CCCCCCCCCCC2=O)cc1` (stereo not drawn), the inhibition at 50 µg/mL in the assay on Fusarium graminearum [1] stood at 34.5%.
On the same count and under the same terms, the figure for `COc1ccc(NC(=O)NS(=O)(=O)C2CCCCCCCCCCC2=O)cc1` (stereo not drawn) is 18.1%; for `O=C(Nc1ccc(Cl)cc1)NS(=O)(=O)C1CCCCCCCCCCC1=O` (stereo not drawn) it is 49%; for `O=C(Nc1ccccc1Cl)NS(=O)(=O)C1CCCCCCCCCCC1=O` (stereo not drawn) it is 49%.
Still for that read-out and setting: with `O=C(Nc1ccc(F)cc1)NS(=O)(=O)C1CCCCCCCCCCC1=O` (stereo not drawn) the figure was 18.1%; with `O=C(Nc1ccc(Cl)c(Cl)c1)NS(=O)(=O)C1CCCCCCCCCCC1=O` (stereo not drawn), 55.6%.
For the molecule `O=C(Nc1cc(Cl)ccc1Cl)NS(=O)(=O)C1CCCCCCCCCCC1=O` (stereo not drawn), the EC50 in assay [2] turned out to be 13.5 µg/mL (≈ 30.1 µM); in assay [3], 19.5 µg/mL (≈ 43.5 µM); in the assay on Rhizoctonia solani, 38.9 µg/mL (≈ 86.6 µM); with Pythium aphanidermatum it was 16.7 µg/mL (≈ 37.1 µM); with Verticillium dahliae, 22 µg/mL (≈ 49 µM); in the assay on Botrytis cinerea it was 7.8 µg/mL (≈ 17.4 µM). In the assay with Fusarium graminearum [4], the EC50 was 31.5 µg/mL (≈ 70 µM). The EC90 in assay [2] worked out at 64.3 µg/mL (≈ 143 µM); in assay [3], 53.8 µg/mL (≈ 120 µM); in the assay with Rhizoctonia solani it was 106 µg/mL (≈ 235 µM); in the assay with Pythium aphanidermatum, 49.9 µg/mL (≈ 111 µM); in the assay on Verticillium dahliae, 142 µg/mL (≈ 316 µM); in the assay on Botrytis cinerea it was 33.8 µg/mL (≈ 75.1 µM). Moreover, in the assay with Fusarium graminearum [4], the EC90 was determined as 169 µg/mL (≈ 377 µM). The inhibition at 50 µg/mL with Fusarium graminearum [1] amounted to 81.6%.
As for `Cc1cccc(NC(=O)NS(=O)(=O)C2CCCCCCCCCCC2=O)c1` (stereo not drawn), the inhibition at 50 µg/mL in the assay with Fusarium graminearum [1] turned out to be 34.5%.
`Cc1ccc(NC(=O)NS(=O)(=O)C2CCCCCCCCCCC2=O)cc1C` (stereo not drawn): the EC50 in assay [2] stood at 30.4 µg/mL (≈ 74.5 µM); in assay [3], 24 µg/mL (≈ 58.8 µM); with Rhizoctonia solani, 112 µg/mL (≈ 274 µM); in the assay with Pythium aphanidermatum, 33.5 µg/mL (≈ 82.1 µM); in the assay with Verticillium dahliae, 33.7 µg/mL (≈ 82.5 µM); with Botrytis cinerea, 9.57 µg/mL (≈ 23.4 µM). Further, the EC50 in the assay with Fusarium graminearum [4] was 39 µg/mL (≈ 95.5 µM). Besides, the EC90 in assay [2] was 105 µg/mL (≈ 256 µM); in assay [3], 98 µg/mL (≈ 240 µM); in the assay with Rhizoctonia solani it was 556 µg/mL (≈ 1360 µM); in the assay with Pythium aphanidermatum, 124 µg/mL (≈ 303 µM); in the assay on Verticillium dahliae, 484 µg/mL (≈ 1180 µM); with Botrytis cinerea it was 35.9 µg/mL (≈ 87.8 µM). The EC90 in the assay with Fusarium graminearum [4] is 176 µg/mL (≈ 431 µM). For the same molecule, the inhibition at 50 µg/mL with Fusarium graminearum [1] is 77.3%.
In the case of `O=C(Nc1cccc([N+](=O)[O-])c1)NS(=O)(=O)C1CCCCCCCCCCC1=O` (stereo not drawn), the inhibition at 50 µg/mL in the assay on Fusarium graminearum [1] was determined as 18.1%.
On the same count and under the same terms, with `O=C(Nc1cccc(Cl)c1)NS(=O)(=O)C1CCCCCCCCCCC1=O` (stereo not drawn) the figure was 42%.
Take `CC(=O)c1ccc(NC(=O)NS(=O)(=O)C2CCCCCCCCCCC2=O)cc1` (stereo not drawn): the inhibition at 50 µg/mL with Fusarium graminearum [1] worked out at 9.3%.
In the case of `O=C1CCCCCCCCCCC1S(=O)(=O)Nc1ccc(Cl)cc1` (stereo not drawn), the EC50 was 13.8 µg/mL (≈ 37 µM) in assay [2]; 24.6 µg/mL (≈ 66.1 µM) in assay [3]; 6.82 µg/mL (≈ 18.3 µM) in the assay with Rhizoctonia solani; 17.6 µg/mL (≈ 47.3 µM) in the assay with Pythium aphanidermatum; 10.2 µg/mL (≈ 27.5 µM) in the assay on Verticillium dahliae; 7.62 µg/mL (≈ 20.5 µM) with Botrytis cinerea. For the same molecule, the EC50 in the assay with Fusarium graminearum [4] is 30 µg/mL (≈ 80.8 µM). The EC90 came out at 54.8 µg/mL (≈ 147 µM) in assay [2]; 293 µg/mL (≈ 788 µM) in assay [3]; 57 µg/mL (≈ 153 µM) in the assay on Rhizoctonia solani; 59.6 µg/mL (≈ 160 µM) in the assay on Pythium aphanidermatum; 55.3 µg/mL (≈ 149 µM) in the assay with Verticillium dahliae; 39 µg/mL (≈ 105 µM) with Botrytis cinerea. Also, the EC90 in the assay on Fusarium graminearum [4] stood at 414 µg/mL (≈ 1110 µM). The inhibition at 50 µg/mL with Fusarium graminearum [1] was 72.6%.
Regarding `O=C(Nc1cc(Cl)ccc1Cl)NS(=O)(=O)C1CCCCCC1=O` (stereo not drawn), the inhibition at 50 µg/mL in the assay on Fusarium graminearum [1] stood at 18.1%.
As to `Cc1ccc(NC(=O)NS(=O)(=O)C2CCCCCC2=O)c(C)c1` (stereo not drawn), the inhibition at 50 µg/mL in the assay with Fusarium graminearum [1] amounted to 9.3%.
Still for that read-out and setting: the figure for `COc1cc(OC)nc(NC(=O)NS(=O)(=O)C2CCCCCC2=O)n1` (stereo not drawn) is 18.1%; for `O=C(Nc1ccc(Cl)cc1)NS(=O)(=O)C1CCCCCC1=O` (stereo not drawn) it is 18.1%; for `Cc1ccc(NC(=O)NS(=O)(=O)C2CCCCCC2=O)cc1` (stereo not drawn) it is 18.1%.
The same measure, in the same setting: the figure for `O=C(Nc1ccc(Cl)c(Cl)c1)NS(=O)(=O)C1CCCCCC1=O` (stereo not drawn) is 18.1%; for `O=C(Nc1cc(Cl)ccc1Cl)NS(=O)(=O)C1CCCCC1=O` (stereo not drawn) it is 26.5%; for `Cc1ccc(NC(=O)NS(=O)(=O)C2CCCCC2=O)c(C)c1` (stereo not drawn) it is 26.5%.
Still for that read-out and setting: with `COc1cc(OC)nc(NC(=O)NS(=O)(=O)C2CCCCC2=O)n1` (stereo not drawn) the figure was 18.1%; with `O=C(Nc1ccc(Cl)cc1)NS(=O)(=O)C1CCCCC1=O` (stereo not drawn), 18.1%; with `Cc1ccc(NC(=O)NS(=O)(=O)C2CCCCC2=O)cc1` (stereo not drawn), 18.1%.
For the molecule `O=C(Nc1ccc(Cl)c(Cl)c1)NS(=O)(=O)C1CCCCC1=O` (stereo not drawn), the inhibition at 50 µg/mL with Fusarium graminearum [1] came to 18.1%.
`COC(=O)Nc1nc2ccccc2[nH]1` [CARBENDAZIM]: the EC50 in assay [2] came out at 39.8 µg/mL (≈ 208 µM); in assay [3] it was 0.54 µg/mL (≈ 2.82 µM); in the assay with Rhizoctonia solani, 1.41 µg/mL (≈ 7.37 µM); in the assay with Pythium aphanidermatum, 20.4 µg/mL (≈ 107 µM); in the assay with Verticillium dahliae it was 18.2 µg/mL (≈ 95.2 µM); in the assay with Fusarium graminearum [4], 1.95 µg/mL (≈ 10.2 µM). Also, the EC90 is 200 µg/mL (≈ 1040 µM) in assay [2]; 2.98 µg/mL (≈ 15.6 µM) in assay [3]; 2.82 µg/mL (≈ 14.7 µM) in the assay with Rhizoctonia solani; 75.9 µg/mL (≈ 397 µM) in the assay on Pythium aphanidermatum; 93.3 µg/mL (≈ 488 µM) in the assay with Verticillium dahliae; 4.46 µg/mL (≈ 23.3 µM) in the assay with Fusarium graminearum [4].
Take `CC12CC1(C)C(=O)N(c1cc(Cl)cc(Cl)c1)C2=O` (stereo not drawn) [PROCYMIDONE]: the EC90 with Botrytis cinerea is 5.75 µg/mL (≈ 20.2 µM).

By inhibition is commonly meant the percentage by which the read-out fell short of the control. Broadly, the EC50 is the concentration needed to bring the measured effect to its halfway point. A word on the EC90: it is the concentration needed for an effect of 90%.
